High-throughput results (PubChem BioAssay)
Diaph act CS: counter-screen for diaphorase-based assays: diaphorase activators and chemical reducers; Diaphorase/resazurin coupled assay, resorufin fluorescence, 16 min; hits give high values; 1 = vehicle wells, 0 = NADH-free wells; 190,000 tested, 0.005% active; activation factor at 20 µM;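 active means diaphorase activity raised at least twofold by the compound at 20 µM; inactive means activation factor below 2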
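Material: Purified diaphorase enzyme from Clostridium kluyveri | Buffer or medium: 50 mM HEPES pH 7.4 with 4.542 mM MgCl2, 0.005% Tween 20 | Times: 16 min enzyme reaction, ambient temperature | Signal: Red resorufin fluorescence at 544/590 nm excitation/emission | Measure: Increased resorufin signal from activators or reducing compounds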
Diaph inh CS: diaphorase inhibition or chemical oxidation counter-screen | diaphorase resazurin-to-resorufin fluorescence, NADH, 16 min; bacterial (C. kluyveri) enzyme, not human | inhibition, % at 20 µM | 190,000 tested, 0.69% active;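 active means primary screen inhibition at 20 µM above a set limit, cut at about 50% in these data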;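 further: plate controls were DMSO with full reaction for no effect and wells lacking NADH for full effect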
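Benchmarks: positive control wells lacking NADH, neutral wells with DMSO only. System: bacterial diaphorase enzyme (C. kluyveri). Input: 0.14 U/mL diaphorase, enzyme working solution. Detection: resorufin fluorescence, excitation 544 nm, emission 590 nm. Times: 16-min room-temperature incubation before reading.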
ABCB1 block: human ABCB1 inhibition, ABCG2 as counter-screen; inhibition, % at 6.6 µM; CCRF-Adr cells, JC-1 efflux, flow cytometry; 190,000 tested, 0.067% active; P08183; in the data active means inhibition above about 40%;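 further: 0% = vehicle and 100% = reference inhibitor; higher value means more JC-1 retained so stronger ABCB1 efflux block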
ABCG2 block: inhibitors of human ABCG2 transporter, ABCB1 counter-screen; Q9UNQ0; IgMXP3 cells, JC-1 efflux, flow cytometry; inhibition, % at 6.6 µM; 190,000 tested, 0.1% active; AID 1325;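 active means inhibition above 80%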;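 further: 0% = DMSO and 100% = nicardipine control wells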
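Test system: IgMXP3 (ABCG2) plus far-red-tagged CCRF-Adr (ABCB1) cells / Amount: 3 million cells/mL in well / Reagent: JC-1 transporter substrate / Timing: 10 min compound exposure, 25 °C / Signal: flow cytometry, 530 nm JC-1 signal / Read-out: percent efflux inhibition, scaled nicardipine 100% to DMSO 0% / Benchmarks: nicardipine as high control, DMSO as low control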
p47phox inh: inhibitors of human p47phox binding | P14598 | p47phox/p22phox peptide binding, fluorescence polarization, 2 h | inhibition, % at 24.7 µM | 220,000 tested, 0.53% active | AID 1274;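 active means inhibition above about 30%, limit read from the data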;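 further: 0% = p47phox with labelled peptide and 100% = labelled peptide alone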
HMGR II inh: blocks class II HMG-CoA reductase of Enterococcus faecalis | inhibition, % at 10 µM | 190,000 tested, 0.41% active | purified E. faecalis HMGR, NADPH absorbance 340 nm kinetic;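 active means inhibition above a set limit, the median over all tested compounds plus 3 SD, cut at about 9.5% in these data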;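 further: enzyme runs in reverse so mevalonate oxidation gives rising NADPH absorbance; 0% = complete reaction with DMSO and 100% = background rate lacking mevalonate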
ABCB1 confirm: confirmation of human ABCB1 transporter inhibitors, ABCG2 counter-screen; CCRF-Adr cells, JC-1 efflux, flow cytometry; inhibition, % at 6.6 µM; 270 tested, 7% active; shares compounds with ABCG2 block;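 active means inhibition of pump activity above 50%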;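 further: 0% = DMSO and 100% = nicardipine full pump inhibition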
ABCG2 single pt: confirmation of human ABCG2 transporter inhibitors, ABCB1 counter-screen; inhibition, % at 6.6 µM; 270 tested, 6% active; IgMXP3 cells, JC-1 efflux, flow cytometry; shares compounds with ABCG2 block;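 active means inhibition above 50%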;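 further: 0% = DMSO wells and 100% = nicardipine pump inhibitor wells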
IgMXP3 autofluor: counter-screen for ABCG2 inhibitors: compound fluorescence in IgMXP3 cells; shares compounds with ABCG2 block; compound autofluorescence 488/530 nm, flow; hits give high values; fluorescence at 6.6 µM; 270 tested, 30% active; AID 1480;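 active means fluorescence in ABCG2-expressing cells above the plate's control-well mean plus 3 SD, cut at about 15 in these data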;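 further: median cell fluorescence with compound minus that of DMSO-treated control cells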
CCRF autofluor: CCRF-Adr autofluorescence flag for ABCB1 confirmation; fluorescence at 6.6 µM; CCRF-Adr cells, compound autofluorescence 488/530 nm, flow cytometry; hits give high values; 270 tested, 30% active; shares compounds with ABCG2 block; AID 1483;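 active means fluorescence beyond the plate control mean plus 3 SD, with a fluorescence-to-maximum score over 2, cut at about 25 in these data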
An asterisk follows results filed as active. In the library only some 1.6% were active in any assay of this set; here they are far more common.

How did Cc1ccc([N+](=O)[O-])c(-c2n[nH]c(=S)n2-c2cccc(Cl)c2)c1 do in these assays?
p47phox inh: 3

How did COc1ccc(C(=O)OCCN=C2NS(=O)(=O)c3ccccc32)cc1OC do in these assays?
Diaph act CS: 0.9; Diaph inh CS: 9; ABCB1 block: 1; ABCG2 block: 5; p47phox inh: -6; HMGR II inh: -4

Results for Cc1c(-c2ccc(Br)cc2)[n+](=O)c2c(n1[O-])CCCCC2 ?
p47phox inh: -10

How did CC(C)(C)OC(=O)N1CCC(C(=O)O)CC1 do in these assays?
Diaph act CS: 1; Diaph inh CS: -1; ABCB1 block: 0; ABCG2 block: 8; p47phox inh: -3; HMGR II inh: 2

Results for CCOC(=O)C1=C(O)/C(=C/c2ccc(OCC(=O)O)c(OC)c2)SC1=Nc1ccc(OCC)cc1 ?
Diaph act CS: 0.9; Diaph inh CS: 14; ABCB1 block: 50*; ABCG2 block: 16; p47phox inh: -43; HMGR II inh: 0; ABCB1 confirm: -1; ABCG2 single pt: 5; IgMXP3 autofluor: -1.8; CCRF autofluor: -3.4

How did CC1(C)CC2CC(C)(CN2C(=O)c2cccs2)C1 (stereo unspecified) do in these assays?
Diaph act CS: 1; Diaph inh CS: -3; ABCB1 block: 1; ABCG2 block: 14; p47phox inh: -6; HMGR II inh: -2

What do the screens show for `C=CCc1cccc2cc(C(=O)O)c(=O)oc12`?
Diaph act CS: 0.9; Diaph inh CS: 7; ABCB1 block: 0; ABCG2 block: 0; p47phox inh: 0; HMGR II inh: -5

Results for COc1ccc(N(C)C(=O)Nc2ccc3nsnc3c2)cc1 ?
Diaph act CS: 0.4; Diaph inh CS: 62*; ABCB1 block: 0; ABCG2 block: 1; p47phox inh: -7; HMGR II inh: 1

What do the screens show for `COC(=O)/C(=C\c1cc(OC)c(OC)c(OC)c1)c1nc2ccccc2[nH]1`?
Diaph act CS: 0.9; Diaph inh CS: 6; ABCB1 block: 0; ABCG2 block: 1; p47phox inh: -1; HMGR II inh: -1

Results for COc1cc(/C=C2/CCc3ccccc3C2=O)cc(OC)c1OC ?
Diaph act CS: 0.8; Diaph inh CS: 16; ABCB1 block: 7; ABCG2 block: 87*; p47phox inh: -9; HMGR II inh: 2; ABCB1 confirm: 2; ABCG2 single pt: 44; IgMXP3 autofluor: -1.6; CCRF autofluor: -1.7

Results for Cc1cccc(NC(=O)c2ccc(-c3ccccc3[N+](=O)[O-])o2)c1 ?
Diaph act CS: 0.7; Diaph inh CS: 33; ABCB1 block: 0; ABCG2 block: 3; p47phox inh: -17; HMGR II inh: 10*

What do the screens show for `Cc1cc(NC(=O)C(C)C)n(-c2nc3ccccc3s2)n1`?
Diaph act CS: 0.9; Diaph inh CS: 7; ABCB1 block: 4; ABCG2 block: 81*; p47phox inh: 6; HMGR II inh: -6; ABCB1 confirm: 0; ABCG2 single pt: 30; IgMXP3 autofluor: 3.2; CCRF autofluor: 10

What do the screens show for `CCC(Cc1ccccc1)n1c(=S)[nH]c2ccccc2c1=O` (stereo unspecified)?
Diaph act CS: 0.9; Diaph inh CS: 13; ABCB1 block: 31; ABCG2 block: 100*; p47phox inh: -15; HMGR II inh: -5; ABCB1 confirm: -10; ABCG2 single pt: 3; IgMXP3 autofluor: 23*; CCRF autofluor: 57*

What do the screens show for `CC(=O)NC(Cc1c[nH]c2ccccc12)C(=O)Nc1ccc2c(c1)OCO2` (stereo unspecified)?
Diaph act CS: 0.9; Diaph inh CS: 11; ABCB1 block: 1; ABCG2 block: 2; p47phox inh: 1; HMGR II inh: 3

How did CCc1nnc(NC(=O)c2cc(S(=O)(=O)N3CCOCC3)ccc2N2CCCCC2)s1 do in these assays?
Diaph act CS: 0.8; Diaph inh CS: 17; ABCB1 block: 69*; ABCG2 block: 77; p47phox inh: -98; HMGR II inh: -5; ABCB1 confirm: 3; ABCG2 single pt: 15; IgMXP3 autofluor: -1; CCRF autofluor: -0.79

How did COc1ccc(CNC(=O)C(C)NS(=O)(=O)c2ccc(C)cc2)cc1 (stereo unspecified) do in these assays?
Diaph act CS: 0.8; Diaph inh CS: 17; ABCB1 block: 0; ABCG2 block: -1; p47phox inh: 5; HMGR II inh: -2

Results for CCOC(=O)c1sc2cc([N+](=O)[O-])cc(SCCO)c2c1N ?
Diaph act CS: 0.9; Diaph inh CS: 10; ABCB1 block: 2; ABCG2 block: 82*; p47phox inh: -16; HMGR II inh: -5; ABCB1 confirm: 1; ABCG2 single pt: 21; IgMXP3 autofluor: 1.4; CCRF autofluor: -0.69

Results for COc1ccc(C(C)=O)cc1COC(=O)CNC(=O)c1ccc(Cl)cc1 ?
Diaph act CS: 1; Diaph inh CS: -2; ABCB1 block: 1; ABCG2 block: 15; p47phox inh: 194*; HMGR II inh: -5

How did Cn1c(C(=O)Nc2ccc3c(c2)OCCO3)cc2c(=O)n(C)c3ccccc3c21 do in these assays?
Diaph act CS: 0.5; Diaph inh CS: 54*; ABCB1 block: 0; ABCG2 block: 0; p47phox inh: 5; HMGR II inh: 3

Results for COc1ccc(OC)c(C2C(C(=O)Nc3nc4ccccc4s3)=C(C)NC3=C2C(=O)CCC3)c1 (stereo unspecified) ?
Diaph act CS: 0.9; Diaph inh CS: 5; ABCB1 block: 6; ABCG2 block: 11; p47phox inh: -40; HMGR II inh: -3
